Measurements reported in paper PMC7340344 (Journal of medicinal chemistry, 2020).
Structures can show the parent of a compound that is named as a salt.

These compounds were tested against T1, HAT domain of human p300 (Homo sapiens, UniProt Q09472) (assay: Inhibition of p300-HAT). Settings: not given.
T1 sequence (Q09472 1195-1673): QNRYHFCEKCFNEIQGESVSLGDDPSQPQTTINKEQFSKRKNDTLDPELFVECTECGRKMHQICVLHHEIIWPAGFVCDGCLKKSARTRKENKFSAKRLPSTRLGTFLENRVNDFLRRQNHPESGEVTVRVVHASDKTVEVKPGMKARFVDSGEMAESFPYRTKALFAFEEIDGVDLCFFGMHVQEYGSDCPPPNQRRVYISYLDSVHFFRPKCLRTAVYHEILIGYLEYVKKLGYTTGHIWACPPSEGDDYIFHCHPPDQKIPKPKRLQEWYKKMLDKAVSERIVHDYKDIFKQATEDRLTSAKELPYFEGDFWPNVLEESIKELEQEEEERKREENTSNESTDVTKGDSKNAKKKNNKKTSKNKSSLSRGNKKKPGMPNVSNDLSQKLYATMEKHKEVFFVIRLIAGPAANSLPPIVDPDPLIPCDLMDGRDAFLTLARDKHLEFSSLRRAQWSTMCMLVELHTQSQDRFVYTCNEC
Type: biochemical

Compound	IC50 [µM]
CC(C)(C)c1ccc(-c2cc(CNCC3CCNCC3)oc2-c2ccc(C(C)(C)C)cc2)cc1 [Compound 34, 1-(4,5-bis(4-(tert-Butyl)phenyl)furan-2-yl)-N-(piperidin-4-ylmethyl)methanamine hydrochloride]	4.9
c1cc(-c2ccc(-c3cc(CNCC4CCNCC4)oc3-c3ccc(-c4ccoc4)cc3)cc2)co1 [Compound 35, 1-(4,5-bis(4-(Furan-3-yl)phenyl)furan-2-yl)-N-(piperidin-4-ylmethyl)methanamine hydrochloride]	3

Same assay, conditions: ratio of p300 HAT IC50 to that of compound 12

Compound	activity reduction as compared to 12
CC(C)(C)c1ccc(-c2cc(CNC3CCNCC3)sc2-c2ccc(C(C)(C)C)cc2)cc1 [Compound 14, N-((4,5-bis(4-(tert-Butyl)phenyl)thiophen-2-yl)methyl)piperidin-4-amine hydrochloride]	~ 8 fold
CC(C)(C)c1ccc(-c2cc(CNCCC3CCNCC3)sc2-c2ccc(C(C)(C)C)cc2)cc1 [Compound 15, N-((4,5-bis(4-(tert-Butyl)phenyl)thiophen-2-yl)methyl)-2-(piperidin-4-yl)ethanamine hydrochloride]	~3 fold
CC(C)(C)c1ccc(-c2cc(CNCC3CCNCC3)sc2-c2ccc(CN)cc2)cc1 [Compound 26, 1-(5-(4-(Aminomethyl)phenyl)-4-(4-(tert-butyl)phenyl)thiophen-2-yl)-N-(piperidin-4-ylmethyl)methanamine hydrochloride]	~ 3 fold
CC(C)(C)c1ccc(-c2sc(CNCC3CCNCC3)c(Br)c2-c2ccc(C(C)(C)C)cc2)cc1 [Compound 33, 1-(3-Bromo-4,5-bis(4-(tert-butyl)phenyl)thiophen-2-yl)-N-(piperidin-4-ylmethyl)methanamine hydrochloride]	~ 3 fold
CC(C)(C)c1ccc(-c2nc(CNCC3CCNCC3)sc2-c2ccc(C(C)(C)C)cc2)cc1 [Compound 37, 1-(4,5-bis(4-(tert-Butyl)phenyl)thiazol-2-yl)-N-(piperidin-4-ylmethyl)methanamine hydrochloride]	more than 13 fold

Same assay, conditions: read-out: % inhibition at 10 μM, compound at 10 μM

Compound	inhibition at 10 µM [%]
CC(C)(C)c1ccc(-c2sc(C(=O)NCC3CCNCC3)cc2-c2ccoc2)cc1 [Compound 8, 5-(4-(tert-Butyl)phenyl)-4-(furan-3-yl)-N-(piperidin-4-ylmethyl)thiophene-2-carboxamide hydrochloride]	~30
CC(C)(C)c1ccc(-c2sc(C(=O)NCC3CCNCC3)cc2-c2cccnc2)cc1 [Compound 9, 5-(4-(tert-Butyl)phenyl)-N-(piperidin-4-ylmethyl)-4-(pyridin-3-yl)thiophene-2-carboxamide hydrochloride]	~30

Same assay, conditions: removal of the carbonyl group

Compound	activity reduction as compared to 3
COc1ccc(-c2ccc(-c3cc(CNCC4CCNCC4)sc3-c3ccc(-c4ccc(OC)cc4)cc3)cc2)cc1 [Compound 10, 1-(4,5-bis(4’-Methoxy-[1,1’-biphenyl]-4-yl)thiophen-2-yl)-N-(piperidin-4-ylmethyl)methanamine hydrochloride]	~ 50%

Same assay, conditions: tested up to 10 μM

Compound	inhibitory activity against p300 HAT (in words)
CC(C)(C)c1ccc(-c2sc(C(=O)NCC3CCNCC3)cc2-c2ccc(CN3CCNCC3)cc2)cc1 [Compound 7, 5-(4-(tert-Butyl)phenyl)-4-(4-(piperazin-1-ylmethyl)phenyl)-N-(piperidin-4-ylmethyl)thiophene-2-carboxamide hydrochloride]	almost inactive
CC(C)(C)c1ccc(-c2cc(COCC3CCNCC3)sc2-c2ccc(C(C)(C)C)cc2)cc1 [Compound 13, 4-(((4,5-bis(4-(tert-Butyl)phenyl)thiophen-2-yl)methoxy)methyl)piperidine hydrochloride]	complete loss of inhibitory activity
CC(C)(C)c1ccc(-c2cc(CN3CCNCC3)sc2-c2ccc(C(C)(C)C)cc2)cc1 [Compound 18, 1-((4,5-bis(4-(tert-Butyl)phenyl)thiophen-2-yl)methyl)piperazine hydrochloride]	Loss of activity
CC(C)(C)c1ccc(-c2cc(CN3CCOCC3)sc2-c2ccc(C(C)(C)C)cc2)cc1 [Compound 19, 4-((4,5-bis(4-(tert-Butyl)phenyl)thiophen-2-yl)methyl)morpholine hydrochloride]	Loss of activity
CCCCc1ccc(-c2cc(CNCC3CCNCC3)sc2-c2ccc(CCCC)cc2)cc1 [Compound 23, 1-(4,5-bis(4-Butylphenyl)thiophen-2-yl)-N-(piperidin-4-ylmethyl)methanamine hydrochloride]	Loss of activity
CC(C)(C)c1ccc(-c2sc(CNCC3CCNCC3)cc2-c2ccc(CN)cc2)cc1 [Compound 27, 1-(4-(4-(Aminomethyl)phenyl)-5-(4-(tert-butyl)phenyl)thiophen-2-yl)-N-(piperidin-4-ylmethyl)-methanamine hydrochloride]	major activity loss
NCc1ccc(-c2cc(CNCC3CCNCC3)sc2-c2ccc(CN)cc2)cc1 [Compound 28, ((5-(((Piperidin-4-ylmethyl)amino)methyl)thiophene-2,3-diyl)bis(4,1-phenylene))dimethanamine hydrochloride]	inactive
OCc1ccc(-c2cc(CNCC3CCNCC3)sc2-c2ccc(CO)cc2)cc1 [Compound 29, ((5-(((Piperidin-4-ylmethyl)amino)methyl)thiophene-2,3-diyl)bis(4,1-phenylene))dimethanol hydrochloride]	weak inhibitor
c1cc(-c2cc(CNCC3CCNCC3)sc2-c2ccoc2)co1 [Compound 30, 1-(4,5-di(Furan-3-yl)thiophen-2-yl)-N-(piperidin-4-ylmethyl)methanamine hydrochloride]	very low activity
COc1ccc(-c2cc(CNCC3CCNCC3)sc2-c2ccc(OC)c(OC)c2)cc1OC [Compound 31, 1-(4,5-bis(3,4-Dimethoxyphenyl)thiophen-2-yl)-N-(piperidin-4-ylmethyl)methanamine hydrochloride]	Lack of inhibition
c1ccc(-c2cccc(-c3cc(CNCC4CCNCC4)sc3-c3cccc(-c4ccccc4)c3)c2)cc1 [Compound 32, 1-(4,5-di([1,1’-Biphenyl]-3-yl)thiophen-2-yl)-N-(piperidin-4-ylmethyl)methanamine hydrochloride]	Lack of inhibition
CC(C)(C)c1ccc(-c2csc(CNCC3CCNCC3)n2)cc1 [Compound 38, 1-(4-(4-(tert-Butyl)phenyl)thiazol-2-yl)-N-(piperidin-4-ylmethyl)methanamine hydrochloride]	Loss of activity
CC(C)(C)c1ccc(-c2csc(C(=O)NCC3CCNCC3)n2)cc1 [Compound 39, 4-(4-(tert-Butyl)phenyl)-N-(piperidin-4-ylmethyl)thiazole-2-carboxamide hydrochloride]	Loss of activity
N-((5,6-bis(4-(Furan-3-yl)phenyl)pyrazin-2-yl)methyl)piperidin-4-amine hydrochloride [Compound 40]	significantly less active than its thiophene analog 11

Each compound was assayed against LSD1 (Homo sapiens, UniProt O60341) (assay: Inhibition of LSD1). Settings: not given.
Type: biochemical

Compound	inhibition of LSD1 activity at 50 μM
CC(C)(C)c1ccc(-c2cc(C(=O)NCC3CCNCC3)sc2-c2ccc(C(C)(C)C)cc2)cc1 [Compound 1, 4,5-bis(4-(tert-Butyl)phenyl)-N-(piperidin-4-ylmethyl)thiophene-2-carboxamide hydrochloride]	did not significantly inhibit

The compounds below were run against T2, p300 HAT and histone H4 (Homo sapiens, UniProt Q09472) (assay: Alpha assay, binding between p300 HAT and histone H4 peptide). Settings: not given.
T2 sequence (Q09472 1287-1663 limits assumed): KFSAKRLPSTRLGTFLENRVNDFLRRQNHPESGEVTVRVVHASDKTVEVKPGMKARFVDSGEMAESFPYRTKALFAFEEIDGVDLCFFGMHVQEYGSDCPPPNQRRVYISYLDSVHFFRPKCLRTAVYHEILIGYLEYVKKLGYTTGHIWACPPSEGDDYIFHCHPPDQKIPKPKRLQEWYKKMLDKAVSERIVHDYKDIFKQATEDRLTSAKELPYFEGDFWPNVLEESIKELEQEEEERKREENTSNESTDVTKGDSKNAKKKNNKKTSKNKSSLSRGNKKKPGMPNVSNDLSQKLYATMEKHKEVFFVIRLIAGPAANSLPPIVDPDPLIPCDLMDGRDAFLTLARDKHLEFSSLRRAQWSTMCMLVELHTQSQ

Compound	effect on binding between p300 HAT and histone H4 (in words)
NCc1ccc(-c2cc(CNCC3CCNCC3)sc2-c2ccc(CN)cc2)cc1 [Compound 28, ((5-(((Piperidin-4-ylmethyl)amino)methyl)thiophene-2,3-diyl)bis(4,1-phenylene))dimethanamine hydrochloride]	not interfered

These compounds were tested on Kasumi-1 leukemia cells (assay: Western blot of cellular histone acetylation). Settings: Kasumi-1 cells, 12h, 5 and 10 μM.
Type: cell-based
Method in brief: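 Kasumi-1 cells (10^6/well) were exposed to test compound at 0, 5 and 10 μM for 12 h. Total histones were extracted by kit, and 2 μg per lane were separated by SDS-PAGE and transferred to PVDF. Blots were probed with antibodies to H3K9Ac, H3K18Ac, H3K27Ac and total H3, then with an anti-rabbit IgG secondary.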

Compound	cellular acetylation of histone H3K9, H3K18 and H3K27
NCc1ccc(-c2cc(CNCC3CCNCC3)sc2-c2ccc(CN)cc2)cc1 [Compound 28, ((5-(((Piperidin-4-ylmethyl)amino)methyl)thiophene-2,3-diyl)bis(4,1-phenylene))dimethanamine hydrochloride]	no significant activity
